Bioassay records: PubChem BioAssay, Sanford-Burnham Center for Chemical Genomics
STEP inh: STEP phosphatase inhibitors, primary screen, biochemical, fluorescence intensity, uHTS. AID 588621, 2011. actives 0.25% (n = 360,000). inhibition, % at 20 µM. recombinant STEP, OMFP fluorogenic substrate. Tyrosine-protein phosphatase non-receptor type 5 (Homo sapiens), P54829;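 active means inhibition at 20 µM, scaled per plate between control wells, above about 37%, limit read from the data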;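 further: 0% = DMSO with enzyme and substrate and 100% = substrate only without enzyme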
Target sequence (P54829 whole entry, looked up): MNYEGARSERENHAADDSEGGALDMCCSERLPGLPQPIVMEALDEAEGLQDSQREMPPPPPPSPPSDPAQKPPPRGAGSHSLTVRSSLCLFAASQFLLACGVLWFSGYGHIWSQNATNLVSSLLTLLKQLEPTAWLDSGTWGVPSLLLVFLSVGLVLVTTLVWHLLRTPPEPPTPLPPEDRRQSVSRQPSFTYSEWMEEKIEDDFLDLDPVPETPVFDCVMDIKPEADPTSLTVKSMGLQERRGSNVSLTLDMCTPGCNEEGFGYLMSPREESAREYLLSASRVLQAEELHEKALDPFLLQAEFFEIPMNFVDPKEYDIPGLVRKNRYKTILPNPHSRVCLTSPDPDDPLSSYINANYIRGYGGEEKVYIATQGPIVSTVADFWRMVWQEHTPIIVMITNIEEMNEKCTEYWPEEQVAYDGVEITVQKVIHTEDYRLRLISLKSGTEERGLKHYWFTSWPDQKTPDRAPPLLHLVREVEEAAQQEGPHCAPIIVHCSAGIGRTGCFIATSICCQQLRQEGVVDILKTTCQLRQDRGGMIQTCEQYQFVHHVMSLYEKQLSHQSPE
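Assay system: isolated STEP enzyme. Buffer or medium: pH 6.0 Bis-Tris with DTT and Tween 20. Also added: fluorogenic phosphatase substrate OMFP at 25 µM final. Dosing: 20 µM, 1% DMSO. Timing: 20 min reaction, room temperature, in the dark. Measured by: fluorescence intensity, excitation 480 nm, emission 540 nm. Evaluation: normalized % inhibition.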
NadD block: inhibitors of S. aureus NadD, primary screen, biochemical, colorimetric, uHTS; purified NadD enzyme, colorimetric absorbance read-out; inhibition, % at 20 µM; actives 0.78% (n = 360,000); in the data active means inhibition above about 26%
SUMO1-SIM PPI: modulators of SUMO1 protein-protein interactions, primary screen, biochemical, uHTS; actives 0.33% (n = 360,000); Small ubiquitin-related modifier 1 (Homo sapiens), P63165; inhibition, % at 20 µM; SUMO1 binding to a labelled peptide, TR-FRET, 1 h; in the data active means inhibition above about 37%
Target sequence (P63165 whole entry, looked up): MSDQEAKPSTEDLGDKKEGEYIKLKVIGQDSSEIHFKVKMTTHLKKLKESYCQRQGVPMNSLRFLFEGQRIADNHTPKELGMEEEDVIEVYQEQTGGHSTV
Scp1 inh: Scp-1 phosphatase inhibitors, primary screen, biochemical, colorimetric, uHTS. Carboxy-terminal domain RNA polymerase II polypeptide A small phosphatase 1 (Homo …. Recombinant Scp1, phosphopeptide, malachite green phosphate absorbance. inhibition, % at 20 µM. actives 0.88% (n = 340,000);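 active means inhibition above about 50% at 20 µM, limit read from the data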;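 further: plate controls were DMSO wells with enzyme for no effect and wells lacking enzyme for full effect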
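Incubation: 45 min enzyme reaction at room temperature / System: truncated SCP-1 phosphatase (76-261aa) / Reagent: Phospho 17-mer peptide substrate / Buffer or medium: Acidic Tris acetate buffer with magnesium and detergent / Signal: absorbance at 630 nm / Doses: one concentration, 20 µM, with 1.0% DMSO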
LMPTP inh: LMPTP phosphatase inhibitors, primary screen, biochemical, fluorescence intensity, uHTS; Low molecular weight phosphotyrosine protein phosphatase (Homo sapiens), P24666; recombinant LMPTP-A, OMFP fluorogenic substrate; inhibition, % at 20 µM; actives 0.22% (n = 360,000); AID 651560, 2012;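 active means compounds that cut the enzyme signal by at least half of the control window in the single-dose screen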;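 further: plate controls were DMSO wells with enzyme plus substrate for no effect and substrate without enzyme for full effect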
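Assay system: LMPTP-A phosphatase enzyme | Input: 0.625 nM enzyme | Also added: Fluorogenic phosphatase substrate OMFP at 400 µM final | Compound dosing: One test concentration per compound, 20 µM, with 3% DMSO overall | Schedule: 50 min enzyme reaction at room temperature, protected from light | Signal: Fluorescence intensity | Benchmarks: no-enzyme and uninhibited controls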
DNMT1 inh: human DNMT1 methyltransferase inhibitors, primary screen, biochemical, molecular beacon, fluorescence, HinP1I cleavage, uHTS; DNA (cytosine-5)-methyltransferase 1 (Homo sapiens), P26358; inhibition (reported as % activation of signal), % at 10 µM; actives 0.83% (n = 360,000); AID 588458, 2011; in the data active means inhibition above about 50%
Scp1 confirm: Scp-1 phosphatase inhibitors, retest, confirmation, biochemical, colorimetric, single concentration; shares compounds with Scp1 inh; recombinant SCP-1 catalytic domain, phosphate release, malachite green absorbance; inhibition, % at 20 µM; actives 61% (n = 2,500); AID 540281, 2011;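 further: plate controls were DMSO with enzyme for no effect and buffer wells lacking enzyme for full effect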
MG interference: colorimetric readout interference by compounds, confirmation, artefact control for Scp-1 inhibitor project, biochemical, single concentration; shares compounds with Scp1 inh; Colorimetric interference counterscreen, malachite green absorbance 630 nm; apparent inhibition (interference), % at 20 µM; 2,500 tested, under 10 active;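 further: compounds added after enzyme reaction finished so only phosphate colour detection is probed; plate controls were DMSO wells with completed Scp-1 reaction for no effect and substrate wells lacking enzyme for full effect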
Scp1 DSF: Scp-1 binding by thermal shift, confirmation, orthogonal assay for Scp-1 inhibitor project, biophysical, differential scanning fluorimetry; thermal shift relative to vanadate control, % at 40 µM; shares compounds with Scp1 inh; actives 25% (n = 1,500); Recombinant SCP1, Sypro Orange thermal shift Tm;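 active means substances whose mean melting-temperature shift, as a percentage of the reference inhibitor's shift, reaches about 5.3%, limit read from the data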;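 further: 0% = Tm of DMSO wells and 100% = Tm with sodium orthovanadate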
An asterisk follows results filed as active; x = not tested or not shown. Shown are actives, neighbours in structure and some others; about 2.4% of the full set was active somewhere.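 How the source made its calls, unless noted: active means inhibition of at least 30% at 20 µM; inactive means the rest.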

SMILES	STEP inh	NadD block	SUMO1-SIM PPI	Scp1 inh	LMPTP inh	DNMT1 inh	Scp1 confirm	MG interference	others
Cn1c(NN)nc2c1c(=O)n(Cc1ccccc1)c(=O)n2C	8	0	-2	68*	8	-5	62*	5	Scp1 DSF=9.4*
Cc1cccc(NC(=O)CSCC(=O)Nc2cc(C(F)(F)F)ccc2N2CCOCC2)c1	-1	-6	-4	x	2	-2	x	x
COc1ccc(N2CCN(C(=O)c3cc4c(s3)-c3ccccc3S(=O)(=O)C4)CC2)cc1	2	7	-20	-13	3	-1	x	x
Nc1nc(N)c2cc([N+](=O)[O-])ccc2n1	-1	2	-24	3	30	-5	x	x
O=C(O)C1C2C=CC(C2)C1C(=O)Nc1ccccc1Br (centres undefined)	44*	-1	26	69*	2	23	58*	-15	Scp1 DSF=-26
CC(=O)c1ccc(NC(=O)Nc2ccc([N+](=O)[O-])cc2)cc1	0	-4	-2	-5	-2	0	x	x
CCN1C(=O)/C(=C/C=C2/SCCN2C)SC1=S	-4	7	-217	-7	8	36	x	x
Cc1ccc(-c2nnn(CC(=O)N(CCN3CCOCC3)C(C(=O)NC3CCCC3)c3ccncc3)n2)o1 (centres undefined)	1	5	-2	-10	-1	-1	x	x
CC1CCCCC1NS(=O)(=O)CCNC(=O)c1ccc2c(c1)OCO2 (centres undefined)	-4	1	4	2	-1	0	x	x
O=C(c1cc2ncc(Br)cn2n1)N1CCN(C(=O)c2ccco2)CC1	1	5	6	56*	-1	30	43*	-11	Scp1 DSF=-10
CC1CCCCN1S(=O)(=O)c1ccc(C(=O)Nc2ccccc2-c2nc3ccccc3[nH]2)cc1 (centres undefined)	2	29	1	-17	2	-15	x	x
O=C(O)c1ccc(CSc2n[nH]c(-c3ccco3)n2)cc1	13	4	23	52*	-1	9	32*	-15	Scp1 DSF=-2
Cc1sc2ncn(CC(=O)N3CCCCC3)c(=O)c2c1S(=O)(=O)N1CCC(C)CC1	-3	5	-5	-10	0	-1	x	x
O=C(O)c1cc([N+](=O)[O-])ccc1NCc1ccccc1	1	-5	-4	2	0	2	x	x
Cc1ccc(-c2nnn(CC(=O)N3CCCc4ccccc43)n2)cc1	-2	-11	-6	-2	1	-1	x	x
Cc1ccc(C)c(N2C(=N)S/C(=C\c3ccc(-c4ccccc4C(=O)O)o3)C2=O)c1	7	17	34	27	5	35	x	x
COc1ccc(/C=C2\SC(=S)N(CCCC(=O)Nc3ccccc3C(=O)O)C2=O)cc1OC	-1	8	-8	-11	2	-2	x	x
Cc1cc(C)n(-c2nc3ccccc3nc2N2CCN(S(=O)(=O)c3ccc(F)c(C)c3)CC2)n1	4	-4	-3	-7	0	-2	x	x
COc1ccccc1NC(=O)NCCN1CCNC1=O	1	0	0	-10	0	-1	-10	-14
Cc1cn(CC(=O)N[C@H](C)c2cccc3ccccc23)c(=O)[nH]c1=O	-2	-2	0	0	-2	1	-21	-20
O=C(Cc1cccs1)Nc1ccc(S(=O)(=O)N2CCCC2)cc1	5	2	-2	59*	7	37	75*	-7	Scp1 DSF=6.1*
N#CCSc1ncnc2sc3c(c12)CCC3	1	11	19	68*	34	48	0	-23
CCc1ccc(C2c3[nH]c4ccccc4c3CCN2C(=O)c2cc[n+]([O-])cc2)cc1 (centres undefined)	0	4	-12	-6	0	-6	x	x
O=C(Nc1ccc(F)cc1)Nc1ccc([N+](=O)[O-])cn1	-1	-3	-2	-6	2	2	x	x
COCC(=O)Nc1ccc([N+](=O)[O-])cc1OC	0	2	-12	-7	-2	-3	x	x
SMILES	STEP inh	NadD block	SUMO1-SIM PPI	Scp1 inh	LMPTP inh	DNMT1 inh	Scp1 confirm	MG interference	others
CC1=NN(S(=O)(=O)c2ccc(C)cc2)C(=O)c2ccccc2O1	-2	-6	1	-2	-2	2	x	x
CC1CCN(C2=NC(=O)/C(=C/c3cccc(O)c3)S2)CC1	2	-2	-24	-15	1	0	x	x
CC1C=CC(C)C(C(=O)c2ccccc2)C1C(=O)c1ccccc1 (centres undefined)	3	-9	8	x	2	6	x	x
CC(C)(O)CCCC(C)(O)c1ccc(C(=O)O)cc1O (centres undefined)	-2	-2	8	61*	-1	27	52*	2	Scp1 DSF=6.1*
O=C(COC(=O)/C=C/c1ccco1)NCCN1C(=O)CSC1=O	6	-4	-7	65*	4	15	29	-16
O=C(NCCO)c1cccc(Nc2nc(-c3ccccc3)c3cc(Cl)ccc3n2)c1	0	-15	-7	-6	2	-9	x	x
COC(=O)c1ccccc1NC(=O)c1cc[n+](C)cc1	-3	3	-34	51*	-2	0	-12	-22
Cc1cccc(Nc2ccccc2C(=O)OCC(=O)NCc2ccco2)c1C	1	1	5	23	2	41	x	x
